{
  "source": "paper PMC5421626",
  "about": "(Japanese Journal of Clinical Oncology, 2017)",
  "key": {"[1]": {"assay": "Safety assessment", "assay_type": "in vivo, human (Japanese patients with prostate cancer)", "conditions": "for incidence of serious AEs / incidence of ADRs / overall incidence of AEs: SAF", "how_it_was_run": "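The safety set covered all dosed patients, given a subcutaneous 240 mg initial dose, then 360 or 480 mg maintenance every 84 days for 12 months. Recorded were AEs, serious AEs and ADRs (including injection-site reactions), with AEs graded by NCI-CTCAE v4.0, plus biochemistry, hematology, urinalysis, vital signs and 12-lead ECG. Frequencies were tabulated by MedDRA System Organ Class and Preferred Term.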"}, "[2]": {"tested_on": "serum testosterone", "conditions": "Study CL-0003, 1-month regimen, cited from earlier work"}, "[3]": {"assay": "Plasma pharmacokinetics of degarelix", "assay_type": "in vivo, human (Japanese patients with prostate cancer)", "conditions": "for GMR (95% CI) of Ctrough values between Days 28 and 364: human plasma, LC-MS/MS, geometric mean ratio, PKAS; for Cmax / Tmax: male, human, plasma, sc", "how_it_was_run": "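Patients got a subcutaneous 240 mg (40 mg/ml) initial dose, then 360 or 480 mg (60 mg/ml) every 84 days from Day 28, for four doses. Plasma was sampled every 28 days and assayed by validated LC-MS/MS (LOQ 0.5 ng/ml). Ctrough was taken on Days 28, 112, 196, 280 and 364, and GMRs with 95% CIs were compared. In a subset, samples 3 and 7 days after Day 28 gave Cmax and Tmax. Analysis set: PKAS.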"}, "[4]": {"tested_on": "serum testosterone", "assay": "Serum testosterone suppression", "assay_type": "in vivo, human (Japanese patients with prostate cancer)", "conditions": "completers–FAS"}, "[5]": {"tested_on": "serum PSA", "conditions": "Study CL-0003, 1-month regimen, cited from earlier work"}, "[6]": {"tested_on": "serum prostate-specific antigen (PSA)", "assay": "Serum PSA response and PSA failure, Phase II 3-month degarelix study", "assay_type": "in vivo, human (Japanese patients with prostate cancer)", "conditions": "FAS; for median percent change in serum PSA level from baseline to Day 364: range −99.9%", "how_it_was_run": "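Randomised 1:1 by minimisation, patients got a subcutaneous 240 mg initial dose, then from Day 28 360 or 480 mg (60 mg/ml) every 84 days for four doses. In the full analysis set, percent change in serum PSA from baseline was calculated at Days 28 and 364. PSA failure (relapse) over Days 0–364 was given as a proportion with two-sided 95% CI, and cumulative incidence by Kaplan–Meier.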"}, "[7]": {"tested_on": "serum testosterone", "conditions": "Study CS18, 3-month regimen, cited from earlier work"}},
  "note": "Read-outs that look alike come from different tables or passages of the source. Where a SMILES comes first, the peptide text is derived from it. [ ]: non-standard residue; d: D form. The star is where a group is joined. dPhe(4-NHCONH2) = NC(=O)Nc1ccc(C[C@@H](N)C(=O)O)cc1; Dihydroorotyl(S) = O=C1C[C@@H](C(=O)*)NC(=O)N1; dPhe(4-Cl) = N[C@H](Cc1ccc(Cl)cc1)C(=O)O; Phe(4-NH2) = Nc1ccc(C[C@H](N)C(=O)O)cc1; d2Nal = N[C@H](Cc1ccc2ccccc2c1)C(=O)O; Lys(iPr) = CC(C)NCCCC[C@H](N)C(=O)O; d3Pal = N[C@H](Cc1cccnc1)C(=O)O",
  "data": [
    {"compound": "CC(=O)N[C@H](Cc1ccc2ccccc2c1)C(=O)N[C@H](Cc1ccc(Cl)cc1)C(=O)N[C@H](Cc1cccnc1)C(=O)N[C@@H](CO)C(=O)N[C@@H](Cc1ccc(NC(=O)[C@@H]2CC(=O)NC(=O)N2)cc1)C(=O)N[C@H](Cc1ccc(NC(N)=O)cc1)C(=O)N[C@@H](CC(C)C)C(=O)N[C@@H](CCCCNC(C)C)C(=O)N1CCC[C@H]1C(=O)N[C@H](C)C(N)=O", "note": "[degarelix] (Ac-[d2Nal][dPhe(4-Cl)][d3Pal]S[Phe(4-NH2)](Dihydroorotyl(S))[dPhe(4-NHCONH2)]L[Lys(iPr)]P[dA]-NH2)", "values": [
      {"measurement": "patients with AEs related to injection site reactions", "setting": "[1]; 360 mg group", "result": 50.0, "unit": "%"},
      {"measurement": "incidence of serious AEs", "setting": "[1]; 360 mg group, 13/76", "result": 17.1, "unit": "%"},
      {"measurement": "incidence of ADRs", "setting": "[1]; 360 mg group, 68/76", "result": 89.5, "unit": "%"},
      {"measurement": "overall incidence of AEs", "setting": "[1]; 360 mg group, 72/76", "result": 94.7, "unit": "%"},
      {"measurement": "deaths (patients)", "setting": "[1]; 360 mg group, suicide after initial dose, before maintenance dose", "result": "One"},
      {"measurement": "patients with AEs related to injection site reactions", "setting": "[1]; 480 mg group", "result": 60.5, "unit": "%"},
      {"measurement": "patients with marked increase (≥480 ms) in QTcF on Day 364", "setting": "[1]; 480 mg group, 12-lead electrocardiogram", "result": "one"},
      {"measurement": "incidence of serious AEs", "setting": "[1]; 480 mg group, 7/76", "result": 9.2, "unit": "%"},
      {"measurement": "incidence of ADRs", "setting": "[1]; 480 mg group, 71/76", "result": 93.4, "unit": "%"},
      {"measurement": "overall incidence of AEs", "setting": "[1]; 480 mg group, 73/76", "result": 96.1, "unit": "%"},
      {"measurement": "patients who discontinued the treatment because of injection site reactions", "setting": "[1]; both groups", "result": "no patient"},
      {"measurement": "severity of injection site reactions", "setting": "[1]; both groups, NCI-CTCAE v4.0", "result": "mild or moderate (Grade 1 or 2)"},
      {"measurement": "cumulative probability of serum testosterone ≤0.5 ng/ml", "setting": "[2]; 80 mg maintenance-dose group", "result": 94.5, "unit": "%"},
      {"measurement": "cumulative probability of serum testosterone ≤0.5 ng/ml", "setting": "[2]; 160 mg maintenance-dose group", "result": 95.2, "unit": "%"},
      {"measurement": "GMR (95% CI) of Ctrough values between Days 28 and 364", "setting": "[3]; 360 mg group", "result": "1.258 (1.114–1.421)"},
      {"measurement": "GMR (95% CI) of Ctrough values between Days 28 and 364", "setting": "[3]; 480 mg group", "result": "1.752 (1.589–1.932)"},
      {"measurement": "steady state of plasma concentration", "setting": "[3]; both dose groups (360 and 480 mg every 84 days)", "result": "did not achieve steady state by Day 364"},
      {"measurement": "Cmax", "setting": "[3]; 360 mg", "result": "74.7 ± 30", "unit": "ng/mL"},
      {"measurement": "Tmax", "setting": "[3]; 360 mg", "result": 71.3, "unit": "h"},
      {"measurement": "Cmax", "setting": "[3]; 480 mg", "result": "98.5 ± 31.7", "unit": "ng/mL"},
      {"measurement": "Tmax", "setting": "[3]; 480 mg", "result": 70.8, "unit": "h"},
      {"measurement": "proportion of patients with a serum testosterone level ≤0.5 ng/ml from Days 28 to 364", "setting": "[4]; 360 mg group, 95% CI 76.85–94.45%", "result": 87.50, "unit": "%"},
      {"measurement": "proportion of patients with a serum testosterone level ≤0.5 ng/ml from Days 28 to 364", "setting": "[4]; 480 mg group, 95% CI 89.92–99.65%", "result": 97.10, "unit": "%"},
      {"measurement": "percent change in PSA at Day 28", "setting": "[5]; 80 mg maintenance-dose group", "result": "–80.14%"},
      {"measurement": "percent change in PSA at Day 28", "setting": "[5]; 160 mg maintenance-dose group", "result": "–79.52%"},
      {"measurement": "median percent change in serum PSA level from baseline to Day 28", "setting": "[6]; 360 mg group (after 240 mg initial dose)", "result": "−70.4", "unit": "%"},
      {"measurement": "proportion of patients with PSA failure (serum PSA relapse) from baseline to Day 364", "setting": "[6]; 360 mg group", "result": 2.7, "unit": "%"},
      {"measurement": "median percent change in serum PSA level from baseline to Day 364", "setting": "[6]; 360 mg group, −51.3%", "result": "−95.05", "unit": "%"},
      {"measurement": "median percent change in serum PSA level from baseline to Day 28", "setting": "[6]; 480 mg group (after 240 mg initial dose)", "result": "−79.9", "unit": "%"},
      {"measurement": "proportion of patients with PSA failure (serum PSA relapse) from baseline to Day 364", "setting": "[6]; 480 mg group", "result": 1.3, "unit": "%"},
      {"measurement": "median percent change in serum PSA level from baseline to Day 364", "setting": "[6]; 480 mg group, −44.0%", "result": "−96.43", "unit": "%"},
      {"measurement": "cumulative probability of serum testosterone ≤0.5 ng/ml", "setting": "[7]; 360 mg group", "result": 89.0, "unit": "%"},
      {"measurement": "cumulative probability of serum testosterone ≤0.5 ng/ml", "setting": "[7]; 480 mg group", "result": 93.3, "unit": "%"}
    ]}
  ]
}
